Shown are actives, neighbours in structure and some others; about 1.1% of the full set was active somewhere.
Vif inh – HIV Vif self-association inhibitors, primary screen, imaging, HEK293T, single point | HEK293T cells, Vif self-association by quenched fluorescence, 24 h | inhibition, % at 7.49 µM | 0.35% of 340,000 active | AID 602346, 2012; in the data active = inhibition above about 50%, passing the limit was not always enough
NR2E3 ag-1 – inhibitors of NR2E3-RetCOR corepressor binding, primary screen, NR2E3 agonist project, biochemical, TR-FRET, GST-NR2E3, biotin-RetCOR; 0.12% of 320,000 active; 1536-well; inhibition of corepressor binding, % at 4.78 µM;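 active = percent inhibition above the cutoff of mean plus 3 SD of all tested compounds, set per screening campaign, cut at about 20% in these data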;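 also: 0% = DMSO wells and 100% = biotin wells as full block of FRET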
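Material: NR2E3–RetCOR corepressor complex / Amount: 1.35 nM GST-NR2E3 / Medium: Tris pH 7.5 / Compound: single nominal compound dose of 4.8 µM / Incubation: 5 h at 4 °C / Technique: TR-FRET, Eu(K)-anti-GST donor, streptavidin-D2 acceptor, ex 340, em 617/671 nm / Read-out basis: percent loss of FRET ratio relative to control wells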
NR2E3 ag-2 – NR2E3 agonists in two-hybrid cells, primary screen, cell-based, luminescence, CHO-S, Gal4-NCOR/VP16-NR2E3; Photoreceptor-specific nuclear receptor (Homo sapiens), Q9Y5X4; luciferase; inhibition of corepressor binding, % at 3.98 µM; 0.35% of 360,000 active; AID 602229, 2012;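 active = inhibition above the mean of all tested compounds plus 3 SD, cut at about 70% in these data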;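 also: 0% = DMSO with NR2E3 transfected cells and 100% = cells lacking NR2E3 construct; higher means lower luciferase signal from less NR2E3 corepressor binding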
MT1-MMP act inh – blockers of MT1-MMP proenzyme processing, primary screen, HT1080 RFP-PRO-GFP cells, GFP/RFP fluorescence; Matrix metalloproteinase-14 (Homo sapiens), P50281; GFP/RFP ratio fluorescence, overnight; percent of plate control window, DMSO zero; GFP/RFP ratio change, % at 20 µM; 0.061% of 360,000 active; AID 651647, 2012;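 active = GFP/RFP ratio change of at least 30% with cell ATP level not reduced by more than half and red fluorescence within 50% of control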
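Assay system: HT1080 RFP-PRO-GFP cells | Dosing: 20 µM single dose, 1% DMSO | Incubation: Cells overnight before dosing, compound overnight, 37 °C, 5% CO2 | Evaluation: GFP/RFP fluorescence ratio | Control set: DMSO-only wells and HT1080 RFP-L50D-GFP cell wells as references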
core dimer inh – inhibitors of HCV core protein dimerization, primary screen, biochemical, TR-FRET, high-throughput; TR-FRET GST/Flag-core106 dimerization, 1536-well; inhibition, % at 5 µM; 0.33% of 300,000 active; AID 1899, 2009;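 active = inhibition above the mean of all tested compounds plus 3 SD, set per screening campaign, cut at about 45% in these data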
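System – GST-tagged and Flag-tagged HCV core protein residues 1-106 · Repeats – one well for each compound · Technique – TR-FRET 671 and 617 nm emission · Doses – one concentration, 5 µM, in 0.5% DMSO · Times – 4 h, 22.5 °C incubation · Also added – Eu donor and XL665 acceptor anti-tag antibodies · Measure – percent inhibition of core106 dimerization signal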
DAGLB inhibitor – DAGLB lipase inhibitors, primary screen, biochemical, fluorescence, HTS; Diacylglycerol lipase-beta (Homo sapiens), Q8NCG7; HEK293T DAGLB membrane lysate, EnzChek fluorogenic substrate; inhibition, % at 5.17 µM; 0.059% of 340,000 active; AID 504411, 2011; in the data active = inhibition above about 34%;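 also: 0% = enzyme with vehicle and 100% = wells lacking enzyme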
Target sequence (Q8NCG7 whole entry, looked up): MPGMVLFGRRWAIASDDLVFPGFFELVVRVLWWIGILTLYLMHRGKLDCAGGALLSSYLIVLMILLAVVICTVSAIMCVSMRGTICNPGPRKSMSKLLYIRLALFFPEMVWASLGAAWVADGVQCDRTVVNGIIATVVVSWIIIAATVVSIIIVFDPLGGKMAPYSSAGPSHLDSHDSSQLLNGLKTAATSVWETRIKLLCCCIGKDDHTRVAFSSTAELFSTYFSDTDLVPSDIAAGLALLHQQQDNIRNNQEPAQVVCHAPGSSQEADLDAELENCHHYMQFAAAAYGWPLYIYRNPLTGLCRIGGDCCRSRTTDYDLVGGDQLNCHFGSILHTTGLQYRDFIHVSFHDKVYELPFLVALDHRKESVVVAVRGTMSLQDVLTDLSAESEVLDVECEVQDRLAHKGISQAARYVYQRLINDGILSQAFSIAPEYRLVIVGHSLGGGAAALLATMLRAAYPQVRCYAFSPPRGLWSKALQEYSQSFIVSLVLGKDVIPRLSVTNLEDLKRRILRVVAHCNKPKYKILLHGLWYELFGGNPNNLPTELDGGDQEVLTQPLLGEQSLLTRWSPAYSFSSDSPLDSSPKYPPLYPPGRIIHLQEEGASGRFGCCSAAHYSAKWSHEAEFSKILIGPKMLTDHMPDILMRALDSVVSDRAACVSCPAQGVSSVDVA
NR2E3 ag confirm – NR2E3 agonist confirmation in cells, cell-based, luminescence, CHO-S two-hybrid. shares compounds with NR2E3 ag-2. CHO-S mammalian two-hybrid NR2E3-NCOR, luciferase luminescence. inhibition, % at 3.98 µM. 51% of 2,300 active;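 active = average inhibition above a cutoff equal to the mean inhibition of all tested compounds plus one SD, cut at about 70% in these data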;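 also: 0% = DMSO in NR2E3 cells and 100% = DMSO in cells lacking NR2E3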
VP16 counter – GAL4-VP16 reporter modulators, confirmation, counter-screen for NR2E3 agonist project, cell-based, luminescence, CHO-S, high throughput. AID 624379, 2012. inhibition, % at 3.98 µM. shares compounds with NR2E3 ag-2. 29% of 2,300 active. CHO-S GAL4-VP16 luciferase reporter;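 active = mean inhibition above a cutoff equal to the average over all tested compounds plus one standard deviation, cut at about 70% in these data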;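 also: luciferase from a UAS reporter driven by GAL4-VP16 transactivation; 0% = DMSO with VP16-transfected cells and 100% = DMSO with cells lacking VP16; higher means less reporter light so more repression of VP16 activity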
* hit, by the source's call; nt = not tested or not shown.

SMILES | Vif inh | NR2E3 ag-1 | NR2E3 ag-2 | MT1-MMP act inh | core dimer inh | DAGLB inhibitor | NR2E3 ag confirm | VP16 counter
O=c1cc(CSc2nnnn2-c2ccccc2)nc2sccn12 | -7 | -1 | -7 | -8 | 4 | 4 | nt | nt
CC1(C(=O)Nc2ccc3[nH]ncc3c2)CCN1C(=O)CCc1ccccc1 (stereo unspecified) | 1 | nt | 25 | -1 | nt | nt | nt | nt
CC(=O)c1cn(CC(=O)Nc2ccc(C)cc2C)c2ccccc12 | -22 | 4 | 54 | 2 | 7 | -3 | 77* | 49
COCC(=O)Oc1cc(-c2ccc(C)cc2C)c(OC(=O)COC)c(-c2ccc(C)cc2C)c1 | -9 | nt | 69 | -16 | nt | -20 | 24 | 8
COc1ccccc1OCC(=O)Nc1oc(-c2ccccc2)c(-c2ccccc2)c1C#N | -3 | -2 | -21 | 8 | 29 | -7 | nt | nt
N#C/C(=N\Nc1ccccc1Cl)C(=O)c1ccccc1 | -8 | -1 | 47 | -1 | 0 | 11 | nt | nt
Cc1nnsc1C(=O)NC1CCCc2c1cnn2-c1ccccc1F (stereo unspecified) | -28 | 4 | 83* | 10 | -4 | 0 | 86* | 69
COC(=O)C[C@H]1c2cc(C(F)(F)F)ccc2S(=O)(=O)N1Cc1ccccc1OC | 1 | 3 | 17 | -1 | 1 | -2 | nt | nt
Cc1csc2ncnc(N3CCN(S(=O)(=O)c4cccc(C(F)(F)F)c4)CC3)c12 | -21 | 1 | 94* | -1 | -5 | -6 | 97* | 90*
CNc1nc(NCc2cccc(OC)c2)c2sccc2n1 | nt | nt | 13 | 4 | nt | nt | nt | nt
Cc1sc2ncnc(N3CCN(CCOc4ccc(Cl)cc4)CC3)c2c1C | nt | 1 | 99* | 3 | -2 | -3 | 95* | 86*
C#Cc1cccc(Nc2nc(NCc3ccccc3)nc3ccsc23)c1 | nt | nt | 61 | 2 | nt | nt | 84* | 44
O=C(CN1CCCc2ccccc21)NC(=O)NCc1ccco1 | -21 | 1 | 5 | -7 | 1 | -1 | nt | nt
CCOc1ccc(CCNC(=O)CS(=O)(=O)Cc2nc(-c3ccc(OC)cc3)oc2C)cc1 | -1 | -3 | 1 | 2 | 2 | 0 | nt | nt
Cc1nc2ccccc2n1Cc1ccc(Br)cc1 | 6 | 4 | 84* | 10 | -1 | -3 | 94* | 85*
NC(=O)CC1C(=O)N(c2ccccc2)C(=S)N1NC(=O)c1ccccc1 (stereo unspecified) | -1 | nt | -68 | -1 | nt | -2 | nt | nt
COC1=CC(C)C2CC3OC(O)CC4C(C)=C(OC)C(=O)C(C2(C)C1=O)C34C (stereo unspecified) | -2 | nt | -3 | 9 | nt | nt | nt | nt
C=C[C@]1(C)C=C2CC[C@H]3[C@@](C)(CCC[C@@]3(C)C(=O)O)[C@@H]2CC1 | -1 | nt | 15 | 0 | nt | 2 | nt | nt
CCCN1CCc2c(sc(NC(=O)C3CCN(S(=O)(=O)c4cccs4)CC3)c2C(N)=O)C1 | -1 | 1 | 20 | -135 | -2 | 1 | nt | nt
Cc1cccc(CSC(Nc2ccc(F)cc2)=C(C#N)C#N)c1 | 5 | 0 | 97* | -11 | 2 | 5 | 98* | 93*
COc1ccc(-c2csc(NC(=O)Cc3cc(OC)c(OC)c(OC)c3)n2)cc1OC | -22 | -2 | 48 | -2 | 9 | 1 | 10 | 44
Cc1ccc(S(=O)(=O)N2CCOCC2)cc1C(=O)Nc1ccc(N2CCCCCC2)cc1 | nt | nt | 69 | 5 | nt | 5 | 50 | 47
CC(=O)N1c2ccc(S(=O)(=O)N3CCC(C(=O)NCCc4ccc(Cl)cc4)CC3)cc2CC1C (stereo unspecified) | -6 | 1 | 32 | -6 | 8 | 1 | nt | nt
C/C(=N\NC(=S)NCCc1ccccc1)c1ccc(Cl)cc1 | 2 | -2 | 54 | 3 | 3 | -12 | 20 | -25
COc1ccc(-n2nnnc2C2(C)CCC(=O)N2Cc2ccccc2)cc1 (stereo unspecified) | nt | nt | nt | -2 | nt | nt | nt | nt
SMILES | Vif inh | NR2E3 ag-1 | NR2E3 ag-2 | MT1-MMP act inh | core dimer inh | DAGLB inhibitor | NR2E3 ag confirm | VP16 counter
CCCOC(=O)c1ccc(Oc2cn[nH]c2-c2ccc(O)cc2O)cc1 | -7 | 2 | 58 | -1 | -3 | -2 | 4 | 34
COc1cccc(/C=N/NC(=O)CCCC(=O)NC2CCCCC2)c1 | 4 | -3 | 29 | 3 | 3 | -3 | nt | nt
COc1ccc(Br)cc1Cn1nnc(C(=O)Nc2ccc3c(c2)OCCO3)c1N | -8 | 1 | 56 | -3 | 10 | 0 | 65 | 12
Cc1ccc(C)c(S(=O)(=O)Nc2cc3c4c(c2)CCC(=O)N4CCC3)c1 | -10 | 0 | 57 | 5 | -1 | -1 | 28 | -21
Nc1nc2cc(Cl)ccc2cc1C(=O)NCCCc1ccccc1 | nt | nt | 82* | 1 | nt | nt | 87* | 78*
O=c1oc2ccccc2nc1/C=C(O)/C=C/c1ccc(F)cc1 | 7 | 0 | -43 | -2 | 0 | 0 | nt | nt
CCc1nnc(NC(=O)CCC(=O)NC2CCCCCCC2)s1 | -6 | 1 | 14 | 4 | -8 | -2 | nt | nt
CCOC1=C2[C@H](c3ccc(CC)cc3)N(S(=O)(=O)c3ccc(C)cc3)C[C@H]2C(C#N)(C#N)C(C#N)(C#N)C1 | nt | nt | -7 | -8 | nt | nt | nt | nt
O=C(C1=C(O)C(=O)N(Cc2ccco2)C1c1cccc(O)c1)c1ccco1 (stereo unspecified) | 0 | 4 | 7 | 2 | -2 | -1 | nt | nt
O=C(CSc1ccccn1)N1CCNC1=O | 3 | nt | -30 | 1 | nt | 2 | nt | nt
CC(C)C[C@@H](COCc1cccc(Cl)c1)N1CCN(C(=O)c2ccc(C(F)(F)F)cc2)CCC1=O | nt | nt | -12 | -4 | nt | nt | nt | nt

Bioassay records deposited in PubChem BioAssay by several laboratories.
